Active and inactive are the calls of the source. The rule behind the calls is not given here.
Legend:
[1] = Clearance in mouse liver microsomes assessed as compound remaining incubated for 1 hr by LC-MS/MS method; assay type: ADME
[2] = Efflux ratio in MDCK cells at 10 uM incubated over 60 mins; assay type: ADME, cell-based, Canis lupus familiaris; conditions: dog
Summary of the method: (§1)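 MDCK cells exposed to test compound at 10 μM over 60 min. Apparent permeability (Papp) measured. Efflux ratio derived from apical–basolateral versus basolateral–apical flux rates.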

[3] = biological target: T1, Mitogen-activated protein kinase kinase kinase kinase 4 (Homo sapiens, UniProt O95819); assay: Inhibition of MAP4K4 (unknown origin) by Z'LYTE assay
[4] = test system: HUVEC; assay: Anti-angiogenesis activity in HUVEC assessed as inhibition of cell migration; assay type: functional, cell-based; conditions: Homo sapiens
[5] = Clearance in human liver microsomes assessed as compound remaining incubated for 1 hr by LC-MS/MS method; assay type: ADME
[6] = Apparent permeability in MDCK cells at 10 uM incubated over 60 mins; assay type: ADME, cell-based, Canis lupus familiaris; conditions: dog; summary of the method: as §1
[7] = Cmax in rat at 1 mg/kg, iv; assay type: ADME, organism-based; parameters: dose 1 mg/kg, route intravenous; conditions: in vivo
Summary of the method: (§2)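 Single IV bolus of 1 mg/kg given as a solution in 10% EtOH, 30% PEG400, 60% 50 mM citrate, pH 3.0, in mouse, rat or dog. Three animals per group; mean values reported.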

[8] = test system: Mus musculus; assay: Drug level in neonatal mouse pups assessed as time duration for sustained drug exposure at 25 and 50 mg/kg, ip; assay type: ADME, organism-based; conditions: in vivo
Summary of the method: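 Neonatal mouse pups given 25 or 50 mg/kg intraperitoneally. Plasma exposure followed over 24 h post-dose.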

[9] = Oral bioavailability in rat at 5 mg/kg; assay type: ADME, organism-based; conditions: in vivo
Summary of the method: (§3)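 Oral dose of 5 mg/kg given as a suspension in 0.5% (w/v) methylcellulose/0.2% (w/v) Tween 80 in sterile water, in mouse, rat or dog. Three animals per group; means reported. Bioavailability derived against a 1 mg/kg IV bolus.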

[10] = test system: Canis familiaris; assay: AUC (infinity) in dog at 5 mg/kg, po; assay type: ADME, organism-based, Canis lupus familiaris; parameters: dose 5 mg/kg, time infinity, route oral; conditions: in vivo
[11] = Tmax in dog at 5 mg/kg, po; assay type: ADME, organism-based, Canis lupus familiaris; conditions: in vivo; summary of the method: as §3
[12] = Clearance in mouse at 1 mg/kg, iv; assay type: ADME, organism-based; conditions: in vivo; summary of the method: as §2
[13] = Tmax in rat at 5 mg/kg, po; assay type: ADME, organism-based; conditions: in vivo; summary of the method: as §3
[14] = test system: Mus musculus; assay: Volume of distribution in mouse at 5 mg/kg, po; assay type: ADME, organism-based; conditions: in vivo
[15] = Cmax in mouse at 1 mg/kg, iv; assay type: ADME, organism-based; parameters: dose 1 mg/kg, route intravenous; conditions: in vivo; summary of the method: as §2
[16] = Cmax in mouse at 5 mg/kg, po; assay type: ADME, organism-based; parameters: dose 5 mg/kg, route oral; conditions: in vivo; summary of the method: as §3
[17] = Cmax in rat at 5 mg/kg, po; assay type: ADME, organism-based; parameters: dose 5 mg/kg, route oral; conditions: in vivo; summary of the method: as §3
[18] = AUC (infinity) in rat at 5 mg/kg, po; assay type: ADME, organism-based; parameters: dose 5 mg/kg, time infinity, route oral; conditions: in vivo
[19] = Half life in dog at 1 mg/kg, iv; assay type: ADME, organism-based, Canis lupus familiaris; conditions: in vivo; summary of the method: as §2
[20] = Cmax in dog at 1 mg/kg, iv; assay type: ADME, organism-based, Canis lupus familiaris; parameters: dose 1 mg/kg, route intravenous; conditions: in vivo; summary of the method: as §2
[21] = AUC (infinity) in mouse at 5 mg/kg, po; assay type: ADME, organism-based; parameters: dose 5 mg/kg, time infinity, route oral; conditions: in vivo
[22] = test system: Canis familiaris; assay: Volume of distribution in dog at 5 mg/kg, po; assay type: ADME, organism-based, Canis lupus familiaris; conditions: in vivo
[23] = Half life in mouse at 1 mg/kg, iv; assay type: ADME, organism-based; conditions: in vivo; summary of the method: as §2
[24] = test system: Rattus norvegicus; assay: Volume of distribution in rat at 5 mg/kg, po; assay type: ADME, organism-based; conditions: in vivo
[25] = Half life in rat at 1 mg/kg, iv; assay type: ADME, organism-based; conditions: in vivo; summary of the method: as §2
[26] = Protein binding in rat plasma; assay type: ADME, cell-free; conditions: read-out: PPB (converted)
[27] = Protein binding in mouse plasma; assay type: ADME, cell-free; conditions: read-out: PPB (converted)
[28] = Oral bioavailability in mouse at 5 mg/kg; assay type: ADME, organism-based; conditions: in vivo; summary of the method: as §3
[29] = test system: Brain; assay: Free drug concentration in mouse brain; assay type: ADME, tissue-based; conditions: in vivo
Summary of the method: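 Unbound drug concentration in brain measured in mice at the 1 h time point of the cross-species PK study.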

[30] = Tmax in mouse at 5 mg/kg, po; assay type: ADME, organism-based; conditions: in vivo; summary of the method: as §3
[31] = Cmax in dog at 5 mg/kg, po; assay type: ADME, organism-based, Canis lupus familiaris; parameters: dose 5 mg/kg, route oral; conditions: in vivo; summary of the method: as §3
[32] = Clearance in rat at 1 mg/kg, iv; assay type: ADME, organism-based; conditions: in vivo; summary of the method: as §2
[33] = test system: Canis familiaris; assay: Oral bioavailability in dog at 5 mg/kg; assay type: ADME, organism-based, Canis lupus familiaris; conditions: in vivo; summary of the method: as §3
[34] = test system: Mus musculus; assay: Anti-angiogenesis activity in neonatal mouse pups assessed as delay in retinal vascular outgrowth dosed intraperitoneally daily form P1 to P5 days by isolectin -B4 staining; assay type: functional, organism-based
Summary of the method: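 Newborn mice dosed IP daily with vehicle or 100 mg/kg from P1 to P5. Retinas flat-mounted at P6 and stained with isolectin-B4. Avascular area normalized to total retina, one value per retina. Mann–Whitney unpaired test.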

[35] = test system: Mus musculus; assay: Anti-angiogenesis activity in neonatal mouse pups assessed as induction of abnormal retinal vascular morphology at 100 mg/kg, ip dosed daily form P1 to P6 days by isolectin -B4 staining
[36] = Ratio of drug level in brain to plasma in rat administered as cassette dosing; assay type: ADME, organism-based; conditions: read-out: BPR
Summary of the method: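 Brain-to-plasma ratio determined in rats after IV cassette dosing.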

[37] = Clearance in rat liver microsomes assessed as compound remaining incubated for 1 hr by LC-MS/MS method; assay type: ADME
Summary of the method: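 Compounds incubated with rat liver microsomes for 1 h; percent parent remaining quantified by LC–MS/MS.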

[38] = biological target: T1, Mitogen-activated protein kinase kinase kinase kinase 4; assay: Inhibition of MAP4K4 (unknown origin) by LC3K method
Summary of the method: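 Kinase activity read on a Caliper LabChip 3000 platform, with IC50 values derived from that read-out.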

T1 sequence (O95819 whole entry): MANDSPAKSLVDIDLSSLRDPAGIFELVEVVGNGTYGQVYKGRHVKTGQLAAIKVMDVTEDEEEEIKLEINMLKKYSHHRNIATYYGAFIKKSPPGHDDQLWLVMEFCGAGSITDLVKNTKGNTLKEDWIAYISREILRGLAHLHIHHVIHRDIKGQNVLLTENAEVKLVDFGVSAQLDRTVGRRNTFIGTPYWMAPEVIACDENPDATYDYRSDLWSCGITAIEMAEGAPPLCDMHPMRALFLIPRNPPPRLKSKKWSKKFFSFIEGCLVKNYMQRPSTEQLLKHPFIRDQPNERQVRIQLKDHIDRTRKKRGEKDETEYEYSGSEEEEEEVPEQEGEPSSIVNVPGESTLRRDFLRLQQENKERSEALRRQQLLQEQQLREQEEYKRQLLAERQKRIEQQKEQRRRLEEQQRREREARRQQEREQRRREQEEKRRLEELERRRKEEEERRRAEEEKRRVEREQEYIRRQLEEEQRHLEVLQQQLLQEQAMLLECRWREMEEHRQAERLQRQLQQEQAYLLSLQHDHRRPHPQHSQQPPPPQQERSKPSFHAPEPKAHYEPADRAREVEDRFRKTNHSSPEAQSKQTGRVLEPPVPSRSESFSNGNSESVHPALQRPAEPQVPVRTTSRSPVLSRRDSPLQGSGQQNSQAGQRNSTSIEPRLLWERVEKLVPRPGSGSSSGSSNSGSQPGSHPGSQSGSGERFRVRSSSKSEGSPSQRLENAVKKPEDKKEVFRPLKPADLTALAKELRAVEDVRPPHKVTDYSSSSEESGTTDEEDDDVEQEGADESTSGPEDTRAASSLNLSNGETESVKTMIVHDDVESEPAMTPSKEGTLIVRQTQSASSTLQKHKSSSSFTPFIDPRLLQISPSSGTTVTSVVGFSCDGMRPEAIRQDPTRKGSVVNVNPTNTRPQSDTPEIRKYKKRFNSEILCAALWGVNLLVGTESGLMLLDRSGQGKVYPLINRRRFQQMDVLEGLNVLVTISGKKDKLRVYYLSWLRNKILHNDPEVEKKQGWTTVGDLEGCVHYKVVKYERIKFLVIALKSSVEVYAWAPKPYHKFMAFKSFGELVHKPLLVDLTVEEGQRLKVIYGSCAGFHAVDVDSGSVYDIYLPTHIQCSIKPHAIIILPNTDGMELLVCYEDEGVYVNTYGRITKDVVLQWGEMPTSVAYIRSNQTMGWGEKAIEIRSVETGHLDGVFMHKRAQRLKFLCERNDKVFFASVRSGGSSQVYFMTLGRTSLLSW

## Nc1ncc(C(=O)NC2CC2)c2ccc(-c3cccc(F)c3)nc12
[1]
  CLhep predicted: 78 mL/min/kg
[2]
  efflux ratio at 1 h, 10 µM: 0.74
[3]
  IC50: 1.4 nM
[4]
  IC50: 99 nM
[5]
  CLhep predicted: 16 mL/min/kg
[6]
  Papp at 1 h, 10 µM: 3.4 ×10⁻⁶ cm/s

## CCC(=O)N1CC(NC(=O)c2cnc(N)c3nc(-c4cccc(F)c4)ccc23)C1
[1]
  CLhep predicted: 28 mL/min/kg
[3]
  IC50: 3.5 nM
[4]
  IC50: 79 nM
[5]
  CLhep predicted: 5 mL/min/kg

## Nc1ncc(C(=O)NC2CN(C(=O)C3CC3)C2)c2ccc(-c3cccc(F)c3)nc12
[7]
  Cmax: 4000 nM
[8]
  Time: > 24 h
[9]
  bioavailability: 40%
[10]
  AUC: 21 µM·h
[11]
  Tmax: 1.7 h
[12]
  clearance: 19 mL/min/kg
[13]
  Tmax: 4 h
[14]
  Vd: 1.6 L/kg
[15]
  Cmax: 2700 nM
[16]
  Cmax: 1400 nM
[17]
  Cmax: 1500 nM
[18]
  AUC(0-inf): 12 µM·h
[19]
  half-life: 1.8 h
[20]
  Cmax: 3900 nM
[1]
  CLhep predicted: 13 mL/min/kg
[2]
  efflux ratio at 1 h, 10 µM: 2.3
[21]
  AUC(0-inf): 5.3 µM·h
[22]
  Vd: 1.1 L/kg
[23]
  half-life: 1.5 h
[24]
  Vd: 1.2 L/kg
[3]
  IC50: 3.7 nM
[25]
  half-life: 3.4 h
[26]
  fraction unbound: 0.022
[27]
  fraction unbound: 0.056
[28]
  bioavailability: 47%
[29]
  Drug uptake(free): 0.008 µM
[4]
  IC50: 57 nM
[30]
  Tmax: 1 h
[31]
  Cmax: 1200 nM
[32]
  clearance: 7.5 mL/min/kg
[33]
  F: 37%
[34]
  Activity: Active
[5]
  CLhep predicted: 7 mL/min/kg
[35]
  Activity: Active
[6]
  Papp at 1 h, 10 µM: 7.3 ×10⁻⁶ cm/s

## Nc1ncc(C(=O)NC2CC(O)C2)c2ccc(-c3cccc(F)c3)cc12 (mixture of isomers)
[36]
  Kp: 0.02
[3]
  IC50: 41 nM
[37]
  CLhep predicted: 14.9 mL/min/kg

## Nc1ncc(C(=O)N[C@H]2C[C@@H](O)C2)c2ccc(-c3cccc(F)c3)nc12
[1]
  CLhep predicted: 61 mL/min/kg
[2]
  efflux ratio at 1 h, 10 µM: 0.83
[3]
  IC50: 3.7 nM
[4]
  IC50: 215 nM
[5]
  CLhep predicted: 6 mL/min/kg
[6]
  Papp at 1 h, 10 µM: 10.1 ×10⁻⁶ cm/s

## CNC(=O)N1CC(NC(=O)c2cnc(N)c3nc(-c4cccc(F)c4)ccc23)C1
[1]
  CLhep predicted: 32 mL/min/kg
[2]
  efflux ratio at 1 h, 10 µM: 1.1
[4]
  IC50: 196 nM
[5]
  CLhep predicted: 9 mL/min/kg
[6]
  Papp at 1 h, 10 µM: 2.4 ×10⁻⁶ cm/s

## NC(=O)c1cnc(N)c2cc(-c3cccc(F)c3)ccc12
[3]
  IC50: 18 nM
[37]
  CLhep predicted: 40 mL/min/kg

## Nc1ncc(C(=O)NC2CC2)c2ccc(-c3cccc(F)c3)cc12
[37]
  CLhep predicted: 28 mL/min/kg
[38]
  IC50: 16 nM

## Nc1ncc(C(=O)NC2CNC2)c2ccc(-c3cccc(F)c3)cc12
[37]
  CLhep predicted: 10.7 mL/min/kg

## CNC(=O)N1CC(NC(=O)c2cnc(N)c3cc(-c4cccc(F)c4)ccc23)C1
[37]
  CLhep predicted: 12.7 mL/min/kg

## CC(=O)N1CC(NC(=O)c2cnc(N)c3cc(-c4cccc(F)c4)ccc23)C1
[3]
  IC50: 32 nM
[37]
  CLhep predicted: 9 mL/min/kg

## N#CCNC(=O)c1cnc(N)c2cc(-c3cccc(F)c3)ccc12
[36]
  Kp: 0.12
[3]
  IC50: 46 nM
[37]
  CLhep predicted: 23 mL/min/kg

## Nc1ncnc2ccc(-c3cccc(F)c3)cc12
[37]
  CLhep predicted: 47.5 mL/min/kg

Reference: ChEMBL document CHEMBL3621153, “Structure-Based Design of GNE-495, a Potent and Selective MAP4K4 Inhibitor with Efficacy in Retinal Angiogenesis” (ACS Med Chem Lett, 2015)
